According to ChEMBL document CHEMBL3046679, “Design, synthesis, and biological activities of arylmethylamine substituted chlorotriazine and methylthiotriazine compounds” (J Agric Food Chem, 2011):
The source made the active and inactive calls. The calls are words filed in the database; no cut-off is given here.

Columns and labels:
Poa annua = assay: Herbicidal activity against Poa annua assessed as growth inhibition at 32 ppm by 96-well plate test; type: functional; details: read-out: GI
How it was run: (§1)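 96-well plate herbicide screen: Arabidopsis thaliana at 10 ppm and Poa annua at 32 ppm, two replicates. Plates incubated seven days in a controlled-environment cabinet. Each replicate scored 0 (no visible effect) or 99 (herbicidal effect); values are the mean of the two. Atrazine used as reference.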

Arabidopsis thaliana = assay: Herbicidal activity against Arabidopsis thaliana assessed as growth inhibition at 10 ppm by 96-well plate test; type: functional; details: read-out: GI; how it was run: as §1
Lolium perenne [1] = assay: Herbicidal activity against Lolium perenne (perennial ryegrass) assessed as growth inhibition at 1 kg/ha postemergence treatment by glasshouse test; type: functional; details: post-emergence, read-out: GI
How it was run: (§2)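 Glasshouse screen with pre- or postemergence application at 1.0 kg/ha. Result given as percent inhibition of plant growth; norflurazon and glyphosate used as controls.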

Amaranthus retroflexus [2] = assay: Herbicidal activity against Amaranthus retroflexus assessed as growth inhibition at 1 kg/ha postemergence treatment by glasshouse test; type: functional; details: post-emergence, read-out: GI; how it was run: as §2
Digitaria sanguinalis [3] = assay: Herbicidal activity against Digitaria sanguinalis (hairy crabgrass) assessed as growth inhibition at 1 kg/ha preemergence treatment by glasshouse test; type: functional; details: pre-emergence, read-out: GI; how it was run: as §2
Phytophthora infestans = assay: Fungicidal activity against Phytophthora infestans assessed as inhibition of mycelia growth at 200 ppm; type: functional, organism-based
Amaranthus retroflexus [4] = assay: Herbicidal activity against Amaranthus retroflexus assessed as growth inhibition at 1 kg/ha preemergence treatment by glasshouse test; type: functional; details: pre-emergence, read-out: GI; how it was run: as §2
Stellaria media [5] = assay: Herbicidal activity against Stellaria media assessed as growth inhibition at 1 kg/ha postemergence treatment by glasshouse test; type: functional; details: post-emergence, read-out: GI; how it was run: as §2
Fusarium graminearum = assay: Fungicidal activity against Fusarium graminearum assessed as inhibition of mycelia growth at 2 ppm; type: functional, organism-based
How it was run: (§3)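 Mycelial growth test in 96-well plates: compound incorporated into artificial growth medium at 2 ppm, two replicates per rate. Each well scored 99 for complete, 55 for partial or 0 for no inhibition. Values are the mean across replicates; azoxystrobin and prochloraz used as positive controls.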

Botrytis cinerea = assay: Fungicidal activity against Botryotinia fuckeliana assessed as inhibition of mycelia growth at 2 ppm; type: functional, organism-based; how it was run: as §3
Brassica napus [6] = assay: Herbicidal activity against Brassica napus (oilseed rape) at 1.5 kg/ha preemergence treatment measured after 10 days by glasshouse test; type: functional; details: pre-emergence, 240 h
How it was run: (§4)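 Glasshouse pre/postemergence test, each treatment in triplicate. Above-ground fresh weight measured 10 days after treatment. Result expressed as percent inhibition versus control, from 0 (no control) to 100 (complete control); glyphosate used as positive control.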

Aphididae = assay: Insecticidal activity against Aphididae (aphids) assessed as mortality at 1000 ppm by leaf-disk assay; type: functional, organism-based
How it was run: (§5)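 Leaf-disk assay at 1000 ppm, three replicates. Plates kept 5–9 days in controlled-environment cabinets. Mortality judged against untreated wells: 99 for significant mortality, 0 otherwise. Values are the mean of three; thiamethoxam and indoxacarb used as positive controls.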

Digitaria sanguinalis [7] = assay: Herbicidal activity against Digitaria sanguinalis (hairy crabgrass) assessed as growth inhibition at 1 kg/ha postemergence treatment by glasshouse test; type: functional; details: post-emergence, read-out: GI; how it was run: as §2
Zymoseptoria tritici = assay: Fungicidal activity against Zymoseptoria tritici assessed as inhibition of mycelia growth at 100 ppm; type: functional, organism-based
Echinochloa crus-galli [8] = assay: Herbicidal activity against Echinochloa crus-galli (barnyard grass) at 1.5 kg/ha postemergence treatment measured after 10 days by glasshouse test; type: functional; details: post-emergence, 240 h; how it was run: as §4
Pythium dissimile = assay: Fungicidal activity against Pythium dissimile assessed as inhibition of mycelia growth at 2 ppm; type: functional, organism-based; how it was run: as §3
Lolium perenne [9] = assay: Herbicidal activity against Lolium perenne (perennial ryegrass) assessed as growth inhibition at 1 kg/ha preemergence treatment by glasshouse test; type: functional; details: pre-emergence, read-out: GI; how it was run: as §2
Heliothis virescens = assay: Insecticidal activity against Lepidoptera Heliothis virescens (tobacco budworm) assessed as mortality at 1000 ppm by leaf-disk assay; type: functional, organism-based; how it was run: as §5
Stellaria media [10] = assay: Herbicidal activity against Stellaria media assessed as growth inhibition at 1 kg/ha preemergence treatment by glasshouse test; type: functional; details: pre-emergence, read-out: GI; how it was run: as §2
Brassica napus [11] = assay: Herbicidal activity against Brassica napus (oilseed rape) at 1.5 kg/ha postemergence treatment measured after 10 days by glasshouse test; type: functional; details: post-emergence, 240 h; how it was run: as §4
Echinochloa crus-galli [12] = assay: Herbicidal activity against Echinochloa crus-galli (barnyard grass) at 1.5 kg/ha preemergence treatment measured after 10 days by glasshouse test; type: functional; details: pre-emergence, 240 h; how it was run: as §4
Alternaria solani = assay: Fungicidal activity against Alternaria solani assessed as inhibition of mycelia growth at 2 ppm; type: functional, organism-based; how it was run: as §3
Uromyces viciae-fabae = assay: Fungicidal activity against Uromyces viciae-fabae assessed as inhibition of mycelia growth at 100 ppm; type: functional, organism-based
How it was run: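 Leaf-piece assay on bean at 100 ppm, with compound applied before spore inoculation and two replicates. Each well scored 99 for complete inhibition, 55 for partial and 0 for none; value is the mean score across replicates.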

Structure (SMILES) | inhibition of growth at 32 ppm (Poa annua) | inhibition of growth at 10 ppm (Arabidopsis thaliana) | inhibition of growth at 1000 g/ha (Lolium perenne [1]) | inhibition of growth at 1000 g/ha (Amaranthus retroflexus [2]) | inhibition of growth at 1000 g/ha (Digitaria sanguinalis [3]) | inhibition (Phytophthora infestans) | inhibition of growth at 1000 g/ha (Amaranthus retroflexus [4]) | inhibition of growth at 1000 g/ha (Stellaria media [5]) | inhibition (Fusarium graminearum) | inhibition (Botrytis cinerea) | inhibition at 1500 g/ha (Brassica napus [6]) | inhibition of growth at 1000 g/ha (Digitaria sanguinalis [7]) | inhibition at 1500 g/ha (Echinochloa crus-galli [8]) | inhibition (Pythium dissimile) | inhibition of growth at 1000 g/ha (Lolium perenne [9]) | mortality (Heliothis virescens) | inhibition of growth at 1000 g/ha (Stellaria media [10]) | inhibition at 1500 g/ha (Brassica napus [11]) | inhibition at 1500 g/ha (Echinochloa crus-galli [12]) | inhibition (Alternaria solani) | also measured
CNc1cnn(-c2cccc(C(F)(F)F)c2)c(=O)c1Cl [NORFLURAZONE] | 99% | 99% |  |  |  |  |  |  |  |  |  |  |  |  |  |  |  |  |  |  | 
CSc1nc(NCc2ccc(F)cc2)nc(NC(C)C)n1 | 0% | 99% | 80% | 100% | 0% | inactive | 100% | 100% | inactive | inactive | 100% | 80% | 100% | inactive | 50% | inactive | 90% | 100% | 21.4% |  | mortality (Aphididae): inactive; inhibition (Zymoseptoria tritici): inactive
CC(C)Nc1nc(Cl)nc(NCc2cc(-c3ccccc3)no2)n1 |  |  |  |  |  | inactive |  |  | inactive |  | 20.1% |  | 17.7% | inactive |  | Active |  | 42.4% | 4.3% | inactive | mortality (Aphididae): inactive
CC(C)Nc1nc(Cl)nc(NCc2cnc(Br)s2)n1 |  |  |  |  |  | inactive |  |  | inactive | inactive | 5.2% |  | 10.4% | inactive |  | inactive |  | 10% | 11.3% | inactive | inhibition (Uromyces viciae-fabae): inactive; mortality (Aphididae): inactive; inhibition (Zymoseptoria tritici): inactive
CCNc1nc(NC(C)C)nc(SC)n1 [AMETRYNE] | 0% | 99% | 100% | 100% | 90% | inactive | 100% | 100% | inactive |  | 100% | 100% | 100% | inactive | 90% | inactive | 90% | 100% | 100% | inactive | mortality (Aphididae): inactive; inhibition (Zymoseptoria tritici): inactive
CSc1nc(NCc2ccc(Cl)nc2)nc(NC(C)C)n1 | 0% | 99% | 50% | 70% | 0% | inactive | 100% | 100% | inactive | Active | 100% | 90% | 88.6% | inactive | 10% | inactive | 90% | 100% | 88.6% | inactive | inhibition (Zymoseptoria tritici): inactive
O=C(O)CNCP(=O)(O)O [GLYPHOSATE] |  |  | 80% | 90% | 0% |  | 90% | 80% |  |  |  | 90% |  |  | 0% |  | 0% |  |  |  | 
CC(C)Nc1nc(Cl)nc(NCC2CCCO2)n1 (centres undefined) |  |  |  |  |  |  |  |  |  |  | 100% |  | 41.3% |  |  |  |  | 100% | 46.4% |  | 
CSc1nc(NCc2cnc(Br)s2)nc(NC(C)C)n1 |  |  |  |  |  |  |  |  |  |  | 87.1% |  | 92% |  |  |  |  | 100% | 74.6% |  | 
CCNc1nc(Cl)nc(NC(C)C)n1 [ATRAZINE] | 0% | 99% | 100% | 100% | 0% | inactive | 100% | 100% | inactive | inactive | 100% | 70% | 100% | inactive | 80% | inactive | 90% | 100% | 100% | inactive | 
